In the library only some 4.1% were active in any assay of this set; here they are far more common.
RGS4 inh = RGS4 inhibitors, primary screen, cell-based, HEK293 M3R inducible RGS4, calcium flux; Fluo-4 calcium flux; stronger effect = higher value; triggered by carbachol at its EC20; B-score at 10 µM; hit rate 0.45% among 310,000;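 active = B-score, a plate-corrected calcium signal, over three deviations above library mean, with baseline fluorescence within five deviations of library mean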;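 note: RGS4 expression induced by doxycycline in cells with stable M3 receptor; B-score is computed from the integrated fluorescence ratio over baseline after carbachol; higher B-score means a larger calcium signal and so more RGS4 inhibition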
Target sequence (P49798 whole entry, looked up): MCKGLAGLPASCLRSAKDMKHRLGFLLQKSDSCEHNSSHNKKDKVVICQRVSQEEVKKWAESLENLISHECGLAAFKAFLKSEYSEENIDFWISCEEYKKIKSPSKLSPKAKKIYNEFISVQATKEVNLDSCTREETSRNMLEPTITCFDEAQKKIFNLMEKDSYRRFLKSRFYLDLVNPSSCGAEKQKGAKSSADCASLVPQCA
Kir21 inh = inhibitors of mouse Kir2.1 inward-rectifier potassium channel. Inward rectifier potassium channel 2 (Mus musculus), P35561. HEK293-Kir2.1, FluxOR thallium flux fluorescence; stronger effect = lower value. B-score at 10 µM. hit rate 0.85% among 310,000. AID 1672, 2009;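 active = fluorescence ratio B-score at or below minus 3 SD of library scores, with starting-brightness B-score within 2 SD, cut at about -4.2 in these data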;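 note: channel flux triggered by added potassium and thallium sulfate stimulus; B-score of peak minus minimum fluorescence over baseline after thallium stimulus; more negative B-score means stronger Kir2.1 block with less thallium influx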
Target sequence (P35561 whole entry, looked up): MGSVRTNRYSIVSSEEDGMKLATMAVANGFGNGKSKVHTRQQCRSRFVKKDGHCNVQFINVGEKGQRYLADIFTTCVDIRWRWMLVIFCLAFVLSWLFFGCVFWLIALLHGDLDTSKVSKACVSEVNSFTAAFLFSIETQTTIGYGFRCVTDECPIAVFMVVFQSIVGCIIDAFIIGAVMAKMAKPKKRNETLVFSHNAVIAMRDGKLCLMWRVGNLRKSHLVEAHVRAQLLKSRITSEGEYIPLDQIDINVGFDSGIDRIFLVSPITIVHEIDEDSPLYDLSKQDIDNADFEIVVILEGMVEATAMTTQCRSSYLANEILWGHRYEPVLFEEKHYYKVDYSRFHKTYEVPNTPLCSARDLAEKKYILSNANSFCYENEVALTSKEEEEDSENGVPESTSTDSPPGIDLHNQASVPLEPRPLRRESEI
MrgX1 antag = antagonists of human MrgX1 receptor, primary screen, HEK293 cells, Fluo-4 calcium flux; Mas-related G-protein coupled receptor member X1 (Homo sapiens), Q96LB2; BAM8-22 antagonism; stronger effect = lower value; B-score at 10 µM; hit rate 1.3% among 310,000; AID 588676, 2011;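 active = calcium-response B-score plate-corrected more than 3 library SD below zero, starting fluorescence within 5 deviations, no agonist response on first addition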;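 note: peak minus trough fluorescence over baseline after final BAM8-22 challenge near maximal dose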
RGS4 act = RGS4 potentiators or activators, primary screen, cell-based, HEK293 M3R inducible RGS4, calcium flux | carbachol calcium flux Fluo4; stronger effect = lower value | B-score at 10 µM | hit rate 0.92% among 310,000 | AID 463111, 2010;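 active = B-score of the integrated calcium signal more than 4 SD below the library mean, with starting fluorescence not abnormally high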;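 note: negative B-score means reduced calcium response which marks RGS4 activation or potentiation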
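System – HEK293 FlpIn-TREx cells, stable M3R, doxycycline-inducible RGS4 · Reagent – ECmax carbachol challenge · Times – compound preincubation 20 min at room temperature before agonist · Technique – Fluo4 fluorescence kinetic imaging of calcium · Measure – B score of integrated Fluo4 ratio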
MrgX1 PAM = positive allosteric modulators of MrgX1, primary screen, HEK293 cells, Fluo-4 calcium flux. B-score at 10 µM. AID 588675, 2011. hit rate 0.63% among 310,000. Mas-related G-protein coupled receptor member X1 (Homo sapiens), Q96LB2. FDSS; stronger effect = higher value;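 active = plate-corrected calcium response at least 3 library SD above typical, normal starting fluorescence, not activating the receptor alone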;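 note: compound read alongside a low EC10 to EC30 dose of BAM8-22 agonist; peak minus trough fluorescence over baseline measured at the second addition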
MrgX1 agonist = agonists of human MrgX1 receptor, primary screen, HEK293 cells, Fluo-4 calcium flux; Mas-related G-protein coupled receptor member X1 (Homo sapiens), Q96LB2; Fluo-4 calcium fluorescence, agonist mode; stronger effect = higher value; B-score at 10 µM; hit rate 0.44% among 310,000; AID 588627, 2011;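 active = calcium response B-score plate-corrected fluorescence ratio at least 3 library SD, with starting fluorescence B-score inside 5 SD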
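Test system: Stable human MrgX1 HEK293 cell line | Schedule: Overnight plating before 1 h dye loading | Read-out basis: Baseline-normalised fluorescence change ratio, B-scored | Detection: Kinetic calcium dye fluorescence, Fluo-4 NW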
The depositor's hits bear a star; i = inactive; x = no result given.

SMILES	RGS4 inh	Kir21 inh	MrgX1 antag	RGS4 act	MrgX1 PAM	MrgX1 agonist
O=C(Nc1ccc(Oc2ccccc2)cc1)C1CCN(c2c3c(nc4ncnn24)CCC3)CC1	i	0.41	i	-12*	i	i
CCCN=C(Nc1ccc(Cl)cc1)c1cccnc1	i	1.3	i	i	i	i
CCCc1nc(C)c(-c2ccc(OC)c(OC)c2)c(=O)[nH]1	i	0	i	i	i	i
O=C(CCNC(=O)c1ccccc1Cl)Nc1nc(-c2ccc3ccccc3c2)cs1	i	-1.1	i	i	i	i
CC(C)N(CCCNC(=O)c1ccc(CS(=O)(=O)c2c(Cl)cccc2Cl)o1)Cc1ccccc1	i	0.56	i	-8.6*	i	i
Cn1c(=O)cc(OCC(=O)NCCCN2CCN(Cc3ccccc3)CC2)c2ccccc21	i	0.41	-4.5*	i	i	i
Cc1ccc(C)c(-c2cc(C(=O)Nc3cccnc3)c3ccccc3n2)c1	i	-0.5	i	-7.6*	i	i
CCCCOc1ccc(C(=O)N2CCC(C)CC2)cc1	i	-0.24	i	i	i	i
O=[N+]([O-])c1ccc2nc(-c3ccc(Cl)cc3)[nH]c2c1	i	-1.4	-5.8*	i	i	i
Cc1nn(-c2ccccc2)c(N2CCCC2)c1/C=N/Nc1ccc(S(=O)(=O)Nc2ccccc2)cc1[N+](=O)[O-]	i	0.69	-5.1*	i	i	i
O=C(NCc1cnn(-c2ccc(F)cc2)c1)C1CCC(=O)N(C2CC2)C1 (stereo unspecified)	i	-0.28	i	i	i	i
CC(C)(C)C(=O)NC(=S)NNC(=O)C(c1ccccc1)c1ccccc1	i	-1.4	i	-7.4*	i	156*
COC(=O)c1sc(NC(=S)NC(=O)c2ccc(F)cc2)nc1C	i	-1.3	i	i	i	i
CC[C@@](C)(NS(=O)(=O)OCC(Cl)(Cl)Cl)c1ccccc1	i	-5.1*	i	i	i	i
COc1ccc(/C=C2/SC(=S)N(CCC(=O)O)C2=O)cc1	i	-0.46	i	i	i	31*
Cc1c(-c2nc(-c3cccnc3)no2)cccc1[N+](=O)[O-]	i	-1.4	i	i	i	i
COC(=O)/C=C1\OC(c2ccccc2)=CC1=O	26*	-10*	i	i	i	i
Cc1cccc(Cn2c(C(C)(C)C)cc3cccnc32)c1	i	-5.1*	i	i	i	i
O=[N+]([O-])c1cc(C(F)(F)F)cc([N+](=O)[O-])c1NCCNC(=S)Nc1ccc(Cl)c(Cl)c1	i	1.7	i	i	i	i
CC(=O)COc1ccc2c(C)c(C)c(=O)oc2c1	i	-0.4	i	i	i	i
N#C/C(=C/c1ccc(N2CCCCCC2)o1)c1ccc(Cl)cc1	i	-3.8	i	i	6.5*	i
C=CC[n+]1c(-c2ccc(Cl)cc2Cl)csc1Nc1c(C)n(C)n(-c2ccccc2)c1=O	i	-0.54	i	i	i	28*
Cc1ccccc1Nc1nc(N)nc(CSc2ccc(F)cc2)n1	i	-0.37	i	i	i	i
CC(C)Cc1ccc(C(C)C(=O)OCC(=O)c2c[nH]c3ccccc23)cc1 (stereo unspecified)	i	-1.9	i	-7.3*	i	i
N#C/C(=C\c1ccc(O)c(O)c1)C(=O)NCCCc1ccccc1	i	-1.6	i	i	6.7*	i
SMILES	RGS4 inh	Kir21 inh	MrgX1 antag	RGS4 act	MrgX1 PAM	MrgX1 agonist
CC(C)(C#CC(O)(c1ccccc1)c1ccccc1)N1CCCCC1	i	0.35	i	-7.1*	i	i
COCCN(CCOC)c1nc(-c2ccc(Cl)cc2)nc2ccccc12	i	-1.1	i	-7.3*	i	i
O=C(Cn1c(=O)n(-c2ccccc2)c(=O)n1CC(=O)N1CCCCC1)N1CCCCC1	i	-0.08	i	i	i	36*
O=C(Nc1ccc(Cl)c(C(F)(F)F)c1)[C@@H]1CC=C[C@@H]2CCN(Cc3ccccc3)C(=O)[C@@H]21	i	-0.32	i	i	7.2*	i
Cc1ccc(Nc2nc(=O)[nH]nc2C)cc1	i	-0.09	i	i	i	i
COc1cc(/C=N/O)cc(Br)c1OCC(=O)NCc1ccccc1	i	-6*	i	i	i	i
Cc1sc2ncnc(N3CCOCC3)c2c1C	i	0.81	i	i	i	i
COc1cc(C(C2=C(O)CC(C)(C)CC2=O)C2C(=O)CC(C)(C)CC2=O)cc(OC)c1OC (stereo unspecified)	i	-0.99	i	i	i	i
COc1ccc(NC(=O)C(=O)NNC(=O)c2cccs2)c(OC)c1	i	0.84	i	i	i	i
CN1C(=O)/C(=C\c2ccc(N(C)C)cc2)OC1=S	i	-0.96	i	i	i	63*
COc1ccccc1CC(=O)N1CCCc2cc(C)ccc21	i	-7.3*	i	i	i	i
Nc1nc2c(ncn2[C@H]2C[C@H](O)[C@@H](CO)O2)c(=O)[nH]1	i	0.5	i	i	i	i
COc1ccccc1Nc1nc(N2CCOCC2)nc(N2CCOCC2)n1	i	-0.6	i	i	i	i
Cc1cc(C)n(-c2cc(Cl)ccc2[N+](=O)[O-])n1	i	-0.1	i	i	i	i
COC(=O)C1=C(C)N=C2SCCC(=O)N2C1/C=C/c1ccccc1 (stereo unspecified)	i	0.06	i	-7.4*	i	i
O=C(c1ccco1)N1N=C(c2cccs2)CC1c1cc([N+](=O)[O-])ccc1O (stereo unspecified)	i	-0.54	i	i	7.1*	i
